The source made the active and inactive calls. No cut-off for these calls is given here.

Here are results for 28 compounds from ChEMBL document CHEMBL4177581, “The compound (3-{5-[(2,5-dimethoxyphenyl)amino]-1,3,4-thiadiazolidin-2-yl}-5,8-methoxy-2H-chromen-2-one) inhibits the prion protein conversion from PrPC to PrPSc with lower IC50 in ScN2a cells” (Bioorg Med Chem, 2017).

Assay [1] addresses Major prion protein (Mesocricetus auratus) (UniProt P04273). In words: Binding affinity to Syrian hamster PrPC assessed as inhibition of PrPC protein conversion to PrPSc by measuring PrPSc level relative to untreated control. Also noted: concentration or dose not given beside the values.
For assay [2], the target named is T1, Major prion protein (Mesocricetus auratus, UniProt P04273). Kind of assay: Binding affinity to Syrian hamster PrPC assessed as inhibition of PrPC protein conversion to PrPSc by Western blot. A general note: In western blotting, separated proteins are transferred to a membrane and probed.
The subject of another assay is ScN2a. Kind of assay: Antiprion activity against mouse prion protein RML infected mouse ScN2a cells assessed as reduction in proteinase K-resistant PrPSc level at 10 to 100 uM incubated for 5 days followed by proteinase K digestion by Western blot method relative to control. The assay is classed as cell-based. The method in brief:
(§1)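 RML scrapie-infected mouse N2a (ScN2a) cells treated for 5 days at […]. Lysates were made in 0.5% NP-40/0.5% deoxycholate Tris-HCl pH 8 buffer and normalised to 1 mg/ml protein. They were digested with 20 µg/ml proteinase K for 1 h at 37 °C, stopped with PMSF, and pelleted at 100,000g. Pellets were immunoblotted with 6D11-biotin. DMSO and quinacrine controls set the normalised percent PrPSc change.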

Assay [3] is described as follows: Antiprion activity against mouse prion protein RML infected mouse ScN2a cells assessed as reduction in proteinase K-resistant PrPSc level incubated for 5 days followed by proteinase K digestion by Western blot method relative to control. In kind it is cell-based. As to conditions: 120 h. The method, boiled down:
as §1

Assay [4] has as its target T1, Major prion protein. Kind of assay: Binding affinity to Syrian hamster PrPC.
In assay [5] the target is Major prion protein (Mesocricetus auratus) (UniProt P04273). In words: Binding affinity to C-terminal 6x-His-tagged Syrian hamster PrPC (90 to 232 residues) by 15N-HSQC NMR spectroscopy. The method in brief:
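Uniformly 15N-labelled Syrian hamster PrPC residues 90–232 was titrated with ligand at a 5:1 ligand/protein molar ratio. 15N-HSQC spectra were recorded, and binding was read as chemical shift changes and signal attenuation of residues.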

T1 sequence (P04273 whole entry): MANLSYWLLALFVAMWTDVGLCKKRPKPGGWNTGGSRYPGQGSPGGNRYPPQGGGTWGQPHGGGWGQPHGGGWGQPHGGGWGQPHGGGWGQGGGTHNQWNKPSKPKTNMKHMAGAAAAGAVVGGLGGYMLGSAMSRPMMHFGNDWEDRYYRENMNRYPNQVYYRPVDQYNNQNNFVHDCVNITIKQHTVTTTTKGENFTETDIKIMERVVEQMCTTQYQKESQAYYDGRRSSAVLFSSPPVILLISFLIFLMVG
Chain of Major prion protein (Mesocricetus auratus) (P04273 whole entry, the tested form may be a part): as the sequence (P04273 whole entry) above

As a reminder, the EC50 is the concentration at which the effect is half-maximal. As to `O=C(COC(=O)c1c2c(nc3ccccc13)CCC2)NC1CCCC1`, the Activity in assay [1] was found to be 62.9%. In addition, the EC50 at Major prion protein [2] came to 7.2 µM.
The corresponding values for `O=C(N[C@@H]1CCc2ccccc2C1)C(=O)O[C@@H]1C=CCc2ccccc21` are 53% and 7.27 µM.
For orientation: IC50 means the concentration at which inhibition is half-maximal. Take `COc1ccc(-c2cnc(N)nc2C)cc1OC`: the inhibition entry in the assay on ScN2a was “Active”. Also, the IC50 in assay [3] was 35 µM.
`CCC[C@@H]1Nc2ccccc2N1CC(=O)N1CCCc2ccccc21`: in assay [1], the Activity amounted to 67.2%. Also, the EC50 on Major prion protein [2] was 7.17 µM.
A word on the Kd: it is the free concentration of one partner at which half of the binding sites on the other are occupied at equilibrium, for simple one-to-one binding. Take `O=C(CC1CNc2ccccc21)NC1CCc2ccccc2C1` (stereo unspecified): the Activity in assay [1] turned out to be 55.3%. This compound registered a dissociation constant (Kd) on Major prion protein [4] of 48.6 µM. Besides, at Major prion protein [2], the EC50 stood at 7.25 µM.
`O=C(NC1CCCC1)C1CCCN1C(=O)Nc1ccccc1` (stereo unspecified): the Activity in assay [1] amounted to 63.2%. Besides, the concentration for a half-maximal effect (EC50) on Major prion protein [2] is 7.19 µM.
For `O=C(CCc1nc2ccccc2c(=O)[nH]1)NC1CCCc2ccccc21` (stereo unspecified), in assay [1], the Activity stood at 65%. The 50% effective concentration (EC50) on Major prion protein [2] stood at 7.18 µM.
For `O=C(CN1C(=O)COc2ccccc21)N1CCCc2ccccc21`, in that order: 57.5% and 7.24 µM.
The corresponding values for `O=C(CN1C(=O)c2cccc3cccc1c23)N[C@@H]1C[C@H]2CC[C@@H]1C2` are 65% and 7.18 µM.
The corresponding values for `CC1CCCCC1NC(=O)COc1ncnc2sc3c(c12)CCC3` (stereo unspecified) are 68.8% and 7.16 µM.
`Cc1cccc2cc(C#N)c(N3CCCN(C(=O)C4CCC4)CC3)nc12`: the Activity in assay [1] is 50.6%. Also, the EC50 on Major prion protein [2] is 7.29 µM.
For `N#Cc1c(NC(=O)c2cc3c(s2)CCCC3)sc2c1CCCC2`, in that order: 66.9% and 7.17 µM.
Take `COc1ccc(OC)c(-c2nc(NC(=O)c3cc(OC)c(OC)c(OC)c3)sc2C)c1`: the inhibition result with ScN2a is “Active”. The IC50 in assay [3] was 75 µM. Moreover, the Kd at Major prion protein [4] came to 185 µM.
The corresponding values for `COc1ccc(OC)c(Nc2nnc(-c3cc4cccc(OC)c4oc3=O)s2)c1` are “Active”, 20 µM and 46.4 µM.
As for `CN1/C(=C/C(=O)Nc2cccs2)c2ccccc2CC1(C)C`, the Activity in assay [1] amounted to 57.4%. At Major prion protein [2], the EC50 is 7.24 µM.
For `O=C(CN1C(=O)N[C@@]2(CCCc3ccccc32)C1=O)N1CCCCC1`, in that order: 67.1% and 7.17 µM.
For `CC1Cc2ccccc2N1C(=O)COc1ncnc2sccc12` (stereo unspecified), in that order: 67.4% and 7.17 µM.
The corresponding values for `Cc1cccc2cc3c(N)c(C(=O)NC4CCCC4)sc3nc12` are 41.9% and 7.37 µM.
In the case of `COc1ccc(-c2nc(N)sc2-c2ccc(OC)cc2)cc1`, in the assay on ScN2a, the inhibition entry was “Active”. Moreover, the half-inhibitory concentration (IC50) in assay [3] is > 100 µM. At Major prion protein [4], the equilibrium dissociation constant (Kd) is 15.5 µM.
As to `Cc1cc2cc3c(cc2nc1SCCN1CCCCC1)OCCO3`, the Activity in assay [1] was 47.4%. Moreover, binding at Major prion protein [4] was put at a Kd of 50.8 µM. Also, the EC50 on Major prion protein [2] was 7.32 µM.
As for `COc1ccc(-c2nc(N)sc2C)c(OC)c1`, the inhibition result in the assay with ScN2a is “Active”. Moreover, the IC50 in assay [3] worked out at 35 µM.
For the compound `C=CNC(=O)NC(C)=O`, the Activity in assay [1] was 56.7%. Moreover, at Major prion protein [2], the half-maximal effective concentration (EC50) was found to be 7.24 µM.
Regarding `CCC(C)C(NC(=O)c1ccccc1)C(=O)N1CCc2ccccc21` (stereo unspecified), the Activity in assay [1] amounted to 36.8%. In addition, the outcome in assay [5] was Active. In addition, the Kd at Major prion protein [4] was 51.2 µM. In addition, the half-maximal effective concentration (EC50) at Major prion protein [2] amounted to 7.43 µM.
As to `O=C(CSc1ncnc2sc3c(c12)CCC3)NCC1CCCO1` (stereo unspecified), the 50% effective concentration (EC50) on Major prion protein [2] amounted to 7.02 µM.
Consider `O=C(CN1CCc2ccccc21)[C@H]1COc2cc3c(cc21)CCC3`, for which the Activity in assay [1] was determined as 63.7%.
Regarding `CCCCNc1nc2ccccc2n1CC(=O)N1CCc2ccccc21`, the Activity in assay [1] is 37.3%. Besides, at Major prion protein [2], the concentration giving a half-maximal response (EC50) turned out to be 7.42 µM.
For `C[C@@H]1CCCCN1CC(=O)N[C@@H]1S[C@H]2CCCC[C@@H]2[C@H]1C#N`, in that order: 58.8% and 7.23 µM.
Take `COc1ccc(-c2cnc(N)nc2-c2ccc(OC)cc2)cc1`: the inhibition result in the assay on ScN2a is “Active”. The 50% inhibitory concentration (IC50) in assay [3] was determined as 35 µM.
